D1 mod – allosterically modulates the human D1 dopamine receptor; B-score at 10 µM; 58,000 compounds, 5.9% hits; HEK293 D1, CRE-luciferase, dopamine EC30 potentiation; actives deviate in either direction;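 active = luminescence count or its row- and column-corrected plate score outside the 99.7% band of the plate's sample wells, on either side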
M1 agonist – agonists of M1 muscarinic receptor. CHO-M1 cells, Fluo-4 calcium fluorescence, agonist mode; hits give high values. B-score at 10 µM. 64,000 compounds, 3% hits;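 active = fluorescence rise, raw or as B-score row- and column-corrected plate score, outside the 99.7% band of its plate's samples, either direction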
SF1 activator – activators of human nuclear receptor SF-1; Q13285; activation, % at 10 µM; CHO-K1 Gal4-SF-1 LBD luciferase reporter; % increase over DMSO SF-1-specific signal; 65,000 compounds, 1.9% hits;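 active = activation above the mean activation of all tested compounds plus 3 SD, cut at about 50% in these data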
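Test system: CHO-K1 cells with Gal4–hSF-1 LBD chimera plus Gal4-driven luciferase; Input: 4,000 cells/well; Compound: 10 µM only; Times: 20 h compound treatment, 37 °C; Measured by: steady-glow luciferase luminescence, read after 15 min reagent incubation; Measure: percent activation versus DMSO; Control set: DMSO and mock-transfected background; Replicates: one test per compound.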
M1 antag – M1 muscarinic receptor (rat) antagonism. 64,000 compounds, 3.4% hits. CHO-M1 cells, Fluo-4 calcium, ACh EC80 antagonist mode; hits give low values. B-score at 10 µM. AID 628. P08482;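 active = calcium fluorescence response, raw or row-and-column corrected B-score, differing from the plate sample mean either way at a set confidence level, mostly lower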
HePTP inh – inhibitors of human HePTP phosphatase; P35236; recombinant HePTP phosphatase activity, OD absorbance; inhibition, % at 20 µM; 110,000 compounds, 0.64% hits; in the data active = inhibition above about 50%; inconclusive = no clear call, values can overlap the other calls
RORA act – activates the human nuclear receptor RORA; CHO-K1 Gal4-RORA LBD luciferase reporter, luminescence; percent increase over mock-subtracted basal signal; activation, % at 10 µM; 65,000 compounds, 1.5% hits; AID 560;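 active = activation above the mean of all tested compounds plus 3 SD, cut at about 49% in these data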
Target sequence (P35398 whole entry, looked up, the tested form may be a part): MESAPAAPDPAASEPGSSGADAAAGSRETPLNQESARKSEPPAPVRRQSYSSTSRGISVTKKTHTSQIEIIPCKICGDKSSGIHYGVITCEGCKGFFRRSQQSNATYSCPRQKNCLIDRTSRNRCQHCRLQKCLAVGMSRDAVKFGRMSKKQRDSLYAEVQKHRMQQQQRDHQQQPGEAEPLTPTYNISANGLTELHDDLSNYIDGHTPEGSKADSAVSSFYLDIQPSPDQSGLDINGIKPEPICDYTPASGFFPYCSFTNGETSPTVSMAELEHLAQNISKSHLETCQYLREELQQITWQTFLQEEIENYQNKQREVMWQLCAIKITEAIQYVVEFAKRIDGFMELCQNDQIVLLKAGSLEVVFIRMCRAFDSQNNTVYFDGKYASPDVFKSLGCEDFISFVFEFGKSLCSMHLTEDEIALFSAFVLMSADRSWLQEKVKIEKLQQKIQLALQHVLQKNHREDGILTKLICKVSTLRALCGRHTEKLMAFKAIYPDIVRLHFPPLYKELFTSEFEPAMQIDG
M1 agonist conf – rat M1 muscarinic agonism, confirmation; CHO-M1 cells, Fluo-4 calcium fluorescence, agonist mode; actives lie on both sides; fluorescence change (max-min) at 10 µM; 1,700 compounds, 19% hits; shares compounds with M1 agonist;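 active = fluorescence change differs from the solvent-only DMSO control mean at a set confidence level in both duplicate runs; inconclusive = differs from solvent-only control mean in just one of two runs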;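 note: an EC20 dose of acetylcholine follows compound addition during the same imaging run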
M4 agonist ctr – activates rat M4 receptor in counter-screen for M1 agonists | 1,700 compounds, 9% hits | CHO M4/Gqi5 cells, Fluo-4 calcium fluorescence, agonist mode; actives lie on both sides | shares compounds with M1 agonist | AID 1741 | fluorescence change (max-min) at 10 µM;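 active = fluorescence change differing from the plate's solvent-only control wells at 99.7% confidence in both duplicates, whether higher or lower; inconclusive = differs from solvent controls in only one of two duplicates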
Of the large screens only hits and unclear results are named; the others gave an inactive call (follow-up assays come after a bar, where shown). An excerpt weighted towards active compounds, which were near 8.2% of everything screened.

CCOC(=O)COc1ccc2cc(-c3nc4ccccc4o3)c(=O)oc2c1	none (no result: D1 mod, M1 agonist, SF1 activator, M1 antag, RORA act)
COc1ccc(S(=O)(=O)N2CCN(Cc3cccc(OC)c3)CC2)cc1	none (no result: D1 mod, M1 agonist, SF1 activator, M1 antag, RORA act)
CCCc1nc(SCC(=O)c2ccc(OC)cc2)c2c(=O)n(C)c(=O)n(C)c2n1	none
CCc1nnc(N2CCN(c3ncnc4c3oc3ccccc34)CC2)s1	M1 agonist 9.95, M1 antag -4.03 | M1 agonist conf inactive | M4 agonist ctr inactive
O=C(Nc1ccccn1)C1CCN(S(=O)(=O)c2cccs2)CC1	none
N#C/C(=C\c1ccc(-c2cc(Cl)ccc2Cl)o1)C(=O)Nc1ccccc1O	none (no result: D1 mod, M1 agonist, SF1 activator, M1 antag, RORA act)
CC1CN(S(=O)(=O)c2ccc(NC(=O)c3ccco3)cc2)CC(C)O1 (stereo not given)	M1 agonist 12 (no result: D1 mod) | M1 agonist conf inactive | M4 agonist ctr inactive
COc1ccc(C2=NOC(C(=O)N3CCCCCC3)C2)cc1OC (stereo not given)	none
CN(C)c1ccc(NC(=O)COc2ccccc2)cc1	none (no result: D1 mod, M1 agonist, SF1 activator, M1 antag, RORA act)
CS(=O)(=O)N(CC(=O)N1CCCCCC1)c1ccc2c(c1)OCCO2	M1 agonist -2.1 | M1 agonist conf inactive | M4 agonist ctr inactive
Cc1ccc(S(=O)(=O)c2cc3c(=O)n4cc(C)ccc4nc3n(CC3CCCO3)c2=N)cc1 (stereo not given)	none
O=C(CN(c1ccc(Cl)cc1Cl)S(=O)(=O)c1ccccc1)Nc1ccc(F)cc1	none (no result: D1 mod, M1 agonist, SF1 activator, M1 antag, RORA act)
COc1cc(OC)cc(C(C(=O)NCc2ccccc2)N(Cc2ccco2)C(=O)c2ccno2)c1 (stereo not given)	M1 agonist 7.11 (no result: D1 mod) | M1 agonist conf inactive | M4 agonist ctr inconclusive
CCOC(=O)C1CCN(c2nc(-c3ccccc3)nc3c2oc2ccccc23)CC1	M1 agonist 5.84 | M1 agonist conf inactive | M4 agonist ctr inactive
COc1ccc(C2C=C(c3cccs3)Nc3nc(CCCO)nn32)cc1 (stereo not given)	M1 agonist 288, M1 antag -18 | M1 agonist conf 2868 | M4 agonist ctr 2408
CC(=O)c1cccc(NC(=O)C2CCCN(S(=O)(=O)c3cccc4cccnc34)C2)c1 (stereo not given)	M1 agonist 6.6 | M1 agonist conf -26 | M4 agonist ctr inconclusive
Cc1ccc(NC(=O)CCSc2nnnn2-c2ccc3c(c2)OCO3)cc1C	M1 agonist -2.7 | M1 agonist conf inactive | M4 agonist ctr inactive
Cc1csc(SCC(=O)Nc2cc(C(C)(C)C)nn2-c2ccccc2)n1	M1 agonist 2.5 (no result: D1 mod) | M1 agonist conf inconclusive | M4 agonist ctr inactive
OCCCc1nc2n(n1)C(c1ccccc1)C=C(c1ccccc1)N2 (stereo not given)	M1 agonist 12 | M1 agonist conf 74 | M4 agonist ctr inactive
CC1CCN(C(=O)C2CCN(C(=O)c3cc4sccc4n3Cc3ccc(F)cc3)CC2)CC1	none (no result: D1 mod)
Cc1ccc2c(C)c(C(=O)Nc3nnc(C)s3)oc2c1	none (no result: D1 mod)
CCC(Sc1nc(N)cc(=O)[nH]1)C(=O)NC(C(=O)OC)c1ccccc1 (stereo not given)	M1 agonist 3.2 | M1 agonist conf inactive | M4 agonist ctr inactive
CCSc1nnc(NC(=O)c2ccccn2)s1	D1 mod -5.8, M1 agonist 11 | M1 agonist conf inconclusive | M4 agonist ctr inactive
COc1ccc(NC(=O)COc2ccccc2C#N)c(S(=O)(=O)N2CCCCC2)c1	M1 agonist 4.4 | M1 agonist conf inactive | M4 agonist ctr inactive
COc1cc2ccccc2cc1C(=O)Nc1ccc(N2CCN(C)CC2)cc1	M1 agonist 5.9, M1 antag -8, RORA act 59 | M1 agonist conf -24 | M4 agonist ctr inactive
CC(C)NC(=O)/C(=C/c1ccccc1)c1ccccc1	none (no result: D1 mod, M1 agonist, SF1 activator, M1 antag, RORA act)
O=C1CSC(c2nn(-c3ccccc3)cc2-c2cc3ccccc3oc2=O)N1Cc1ccco1 (stereo not given)	M1 agonist 3.17 | M1 agonist conf inactive | M4 agonist ctr inactive
Cc1ccc(OC(=O)c2ccc(Br)o2)cc1	none (no result: D1 mod, M1 agonist, SF1 activator, M1 antag, RORA act)
COC(=O)c1cccc(-c2ccc(/C=C3\C(=O)N(c4ccc(S(N)(=O)=O)cc4)N=C3C)o2)c1	none (no result: D1 mod, M1 agonist, SF1 activator, M1 antag, RORA act)
O=C(Cn1ccc2ccccc2c1=O)NCCC(=O)N1CCN(C2CCCCC2)CC1	M1 agonist 17 | M1 agonist conf inactive | M4 agonist ctr inactive
COCCOC(=O)C1=C(C)NC(=O)NC1c1ccc(OC(=O)c2ccco2)c(OC)c1 (stereo not given)	M1 agonist 6.75 (no result: D1 mod) | M1 agonist conf inactive | M4 agonist ctr inactive
CCOc1ccc(C(=O)Nc2ccc(C(=O)OC)cc2)cc1Br	none (no result: D1 mod, M1 agonist, SF1 activator, M1 antag, RORA act)
CCCCOCCCn1c(-c2ccco2)nc2nc3ccccc3nc21	M1 agonist 4.2 | M1 agonist conf inconclusive | M4 agonist ctr inactive
Cn1c(=O)c2c(SCC(=O)c3ccccc3)nc(C3CC3)nc2n(C)c1=O	M1 agonist 2.7 | M1 agonist conf inactive | M4 agonist ctr inactive
Cc1ccc(CSc2nc3c(c(=O)[nH]2)CCC3)cc1	M1 agonist 2.3 (no result: SF1 activator, RORA act) | M1 agonist conf inactive | M4 agonist ctr inactive
Cc1ccc2cc3c(N)c(C(=O)N4CCOCC4)sc3nc2c1	none
C=C1c2ccc(C)cc2NC(=O)N1c1ccccc1	none
Cc1noc(C)c1CSc1ncnc2sc3c(c12)CCC3	none (no result: D1 mod)
CC1=C(C(N)=O)C(c2cccc(O)c2)n2nc(CCCO)nc2N1 (stereo not given)	none
COc1ccc(C2C=C(c3ccccc3)Nc3nc(CCCO)nn32)cc1 (stereo not given)	M1 agonist 9.3 | M1 agonist conf 72 | M4 agonist ctr inactive
Cc1nn(-c2ccccc2)c(Cl)c1C(=O)N1CCN(c2ncnc3c2cnn3-c2ccccc2)CC1	M1 agonist 2.54, M1 antag -3.4 (no result: D1 mod) | M1 agonist conf -27.3 | M4 agonist ctr inactive
O=C(C1CCN(S(=O)(=O)c2cccc3cccnc23)CC1)N1CCN(c2ccc(Cl)cc2)CC1	M1 agonist 3.37 | M1 agonist conf inactive | M4 agonist ctr inactive
Cc1ccc(C2C(C#N)=C(N)Oc3n[nH]c(C)c32)cc1 (stereo not given)	none
Cc1nc2ccc(C(=O)O)cc2c2c1CC(C)O2 (stereo not given)	none (no result: D1 mod, M1 agonist, SF1 activator, M1 antag, RORA act)
O=C(NCC(=O)N(Cc1cccs1)C(C(=O)NC1CCCC1)c1ccco1)c1cccs1 (stereo not given)	M1 agonist 3.2 | M1 agonist conf inactive | M4 agonist ctr inconclusive
CCOC(=O)C1CCCN(C(=O)c2cc(=O)c3ccccc3o2)C1 (stereo not given)	none
O=C1c2ccccc2C(=O)N1SC1CCCCC1	M1 agonist 6.4 (no result: D1 mod) | M1 agonist conf inconclusive | M4 agonist ctr inactive
